In publication PMC8165011 (European journal of medicinal chemistry, 2021):
Values after ≈ are worked out from the molar mass of the structure shown. Values belong to the compound of their own block, whether it stands above or below them.

Assays:
[1] = test system: E. faecalis ATCC 29212; test: Multistep; format: cell-based; details: for increase in resistance (in words): through the 14th passage
[2] = test system: S. aureus ATCC 25923 biofilm; test: Biofilm inhibition assay; format: cell-based; details: 2xMIC
Outline: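 After 24 h at 35 °C: PBS washes, drying at 60 °C for 15 min, 0.1% (w/v) crystal violet for 15 min, solubilisation in 33% acetic acid, OD 620 nm. Controls: broth only, and bacteria with DMSO.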

[3] = test system: S. aureus ATCC 700699; test: Time kill assay; format: cell-based; details: 4xMIC
Outline: (§1)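 Log-phase culture diluted to ~5 × 10^6 CFU/ml in warm CAMHB and exposed to test compound at 4xMIC at 35 °C. Samples taken every 2 h, diluted 10-fold down to 10^-5, and viable counts done by 6×6 drop plating after 18–24 h at 35 °C. Each assay run in triplicate.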

[4] = test system: human embryonic kidney (HEK293) cells; test: Cytotoxicity against HEK293 cell line; format: cell-based; details: HEK293 IC50 / MIC for S. aureus ATCC 25923 and ATCC 700699; as high as
Outline: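 HEK293 cells kept in EMEM with 10% FBS at 37 °C, 5% CO2. Seeded at 4000 cells/well and treated 24 h with a concentration range of test compound in DMSO. Resazurin (0.15 mg/ml solution as added) incubated 4 h more; fluorescence read at ex 560/em 590 nm. IC50 obtained by curve fitting; selectivity factor computed as IC50/MIC.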

[5] = test system: S. aureus ATCC 33591; test: Time kill assay; format: cell-based; details: 4xMIC
Outline: as §1

[6] = test system: S. aureus ATCC 700699 (MRSA) stationary phase persister cells; test: Persister cell killing assay; format: cell-based; details: for log reduction of persister cells: within 4 h
[7] = test system: DNA synthesis in S. aureus ATCC 29213; test: Macromolecular synthesis inhibition: DNA synthesis; format: cell-based; details: 0.25xMIC
[8] = test system: S. aureus ATCC 25923 preformed biofilm; test: Biofilm destruction assay; format: cell-based; details: 2xMIC
[9] = test system: tested Gram-positive strains; test: MIC assay, summary over the tested Gram-positive strains; format: cell-based; details: tested Gram-positive strains
Outline: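 CLSI standard broth microdilution. Test compound started at 50 µg/ml and serially diluted 2-fold. Run in triplicate.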

[10] = test system: S. aureus and E. faecalis biofilms; test: Biofilm inhibition and destruction at 4x and 8xMIC; format: cell-based; details: 4x and 8xMIC (data not shown)
[11] = test system: S. aureus ATCC 25923 (MSSA); test: Multistep; format: cell-based
[12] = test system: lipid synthesis in S. aureus ATCC 29213; test: Macromolecular synthesis inhibition: lipid synthesis; format: cell-based; details: MIC
[13] = test system: S. aureus UAMS-1 catheter-associated biofilm; test: In vitro model of catheter-associated biofilm; format: cell-based; details: after 2 days of exposure, 20xMIC (40 μg/ml), per catheter
[14] = test system: S. aureus ATCC 25923 (Sa23), antibiotic susceptible; test: MIC assay; format: cell-based
[15] = test system: antibiotic susceptible E. faecalis ATCC 29212 (Ef12); test: MIC assay; format: cell-based; details: for MIC Efl2: E. faecalis ATCC 29212
[16] = test system: S. aureus ATCC 33592 (Sa92); test: MIC assay; format: cell-based
[17] = test system: S. aureus ATCC 700699 (Sa99); test: MIC assay; format: cell-based; details: for MIC Sa99: S. aureus ATCC 700699
[18] = test system: vancomycin-resistant E. faecium ATCC 700221 (Ef21); test: MIC assay; format: cell-based
[19] = test system: S. epidermidis ATCC 700296 (Se); test: MIC assay; format: cell-based
[20] = test system: S. aureus BAA-2312 (Sa12), antibiotic-resistant; test: MIC assay; format: cell-based
[21] = test system: Bacillus subtilis ATCC 6623 (Bs); test: MIC assay; format: cell-based
[22] = test system: S. aureus ATCC 33591 (Sa91); test: MIC assay; format: cell-based
[23] = test system: S. aureus ATCC 700699 (MRSA); test: Multistep; format: cell-based
[24] = test system: E. faecalis clinical isolates (VRE); test: MIC against clinical isolates of E. faecalis; format: cell-based
[25] = test system: methicillin-sensitive clinical isolate of S. aureus UAMS-1; details: breakpoint MIC used for comparison; ref not given; cited from earlier work
[26] = test system: E. faecalis ATCC 29212 preformed biofilm; test: Biofilm destruction assay; format: cell-based; details: 2xMIC
[27] = test system: S. aureus clinical isolates (MSSA, MRSA); test: MIC against clinical isolates of S. aureus; format: cell-based; details: Staphylococcus aureus
[28] = test system: E. faecium clinical isolates (VRE); test: MIC against clinical isolates of E. faecium; format: cell-based
[29] = sub-lethal exposure, 21 passages

Compound: O=C(O)c1ccc(-n2cc(CNc3cc(Cl)c(F)c(Cl)c3)c(-c3ccc(C(F)(F)F)cc3)n2)cc1 [Compound 74, 4-[4-[(3,5-dichloro-4-fluoro-anilino)methyl]-3-[4-(trifluoromethyl)phenyl]pyrazol-1-yl]benzoic acid]
increase in resistance (in words) [1]: no increase in resistance
biofilm formation inhibited [2]: greater than 85%
time to eliminate more than 3 log values [3]: ≤ 6 h
Selectivity factor (IC50/MIC values) [4]: ≤ 33
time to eliminate more than 3 log values [5]: ≤ 4 h
log reduction of persister cells ([6]; 2xMIC): ~ 1 log
log reduction of persister cells ([6]; 4xMIC): ~ 1 log
log reduction of persister cells ([6]; 8xMIC): ~ 1 log

Compound: O=C(O)c1ccc(-n2cc(CNc3cc(F)cc(C(F)(F)F)c3)c(-c3ccc(C(F)(F)F)cc3)n2)cc1 [Compound 59, 4-[4-[[3-fluoro-5-(trifluoromethyl)anilino]methyl]-3-[4-(trifluoromethyl)phenyl]pyrazol-1-yl]benzoic acid]
increase in resistance (in words) [1]: no increase in resistance
inhibition of DNA synthesis [7]: approximately 44%
preformed biofilm eliminated [8]: around 70%
antimicrobial activity (in words) [9]: most potent compound
biofilm inhibition and destruction [10]: > 95%
passage at which MIC doubled [11, 29]: 8 passage
time to eliminate more than 3 log values [3]: ≤ 4 h
log values of bacteria eliminated ([3]; within 4 h of treatment): more than 3 log
inhibition of lipid synthesis [12]: 56.2%
average CFU counts [13]: 4.74 × 10^5 CFU
Selectivity factor (IC50/MIC values) [4]: ≤ 13
time to eliminate more than 3 log values [5]: ≤ 4 h
log values of bacteria eliminated ([5]; within 4 h of treatment): more than 3 log
log reduction of persister cells ([6]; 2xMIC): ~ 1 log
log reduction of persister cells ([6]; 8xMIC): ~ 3 log

Compound: 4-[4-[(4-chloroanilino)methyl]-3-(p-tolyl)pyrazol-1-yl]benzoic acid [Compound 45]
MIC Sa23 [14]: 1.56 mg/L
MIC Efl2 [15]: 6.25 mg/L
MIC Sa92 [16]: 1.56 mg/L
MIC Sa99 [17]: 1.56 mg/L
MIC Ef21 [18]: 1.56 mg/L
MIC Se [19]: 3.12 mg/L
MIC Sal2 [20]: 1.56 mg/L
MIC Bs [21]: 0.78 mg/L
MIC Sa91 [22]: 1.56 mg/L

Compound: 4-[4-[(4-fluoroanilino)methyl]-3-(p-tolyl)pyrazol-1-yl]benzoic acid [Compound 43]
MIC Sa23 [14]: 6.25 mg/L
MIC Efl2 [15]: 25 mg/L
MIC Sa92 [16]: 12.5 mg/L
MIC Sa99 [17]: 6.25 mg/L
MIC Ef21 [18]: 6.25 mg/L
MIC Se [19]: 12.5 mg/L
MIC Sal2 [20]: 3.12 mg/L
MIC Bs [21]: 1.56 mg/L
MIC Sa91 [22]: 6.25 mg/L

Compound: O=C(O)c1ccc(-n2cc(CNc3cccc(C(F)(F)F)c3)c(-c3ccc(C(F)(F)F)cc3)n2)cc1 [Compound 48, 4-[4-[[3-(trifluoromethyl)anilino]methyl]-3-[4-(trifluoromethyl)phenyl]pyrazol-1-yl]benzoic acid]
antimicrobial activity (in words) [9]: potent activity
MIC ([17]; Staphylococcus aureus, ATCC700699, read-out: MIC Sa99): 0.39 mg/L (≈ 0.772 µM)

Compound: 4-[4-[(3-chloroanilino)methyl]-3-(p-tolyl)pyrazol-1-yl]benzoic acid [Compound 44]
MIC Sa23 [14]: 1.56 mg/L
MIC Efl2 [15]: 12.5 mg/L
MIC Sa92 [16]: 1.56 mg/L
MIC Sa99 [17]: 0.78 mg/L
MIC Ef21 [18]: 0.78 mg/L
MIC Se [19]: 3.12 mg/L
MIC Sal2 [20]: 1.56 mg/L
MIC Bs [21]: 0.78 mg/L
MIC Sa91 [22]: 0.78 mg/L

Compound: O=C(O)c1cn(C2CC2)c2cc(N3CCNCC3)c(F)cc2c1=O [ciprofloxacin]
passage at which resistance started to develop [11]: 7 passage
fold more resistant ([11]; within two weeks of the start): 16 fold
fold more resistant ([23]; within two weeks of the start): 16 fold

MIC ([15]; Enterococcus faecalis, ATCC29212, read-out: MIC Efl2): 1.56 mg/L (≈ 2.74 µM)
Compound: O=C(O)c1ccc(-n2cc(CNc3ccc(Br)c(Cl)c3F)c(-c3ccc(C(F)(F)F)cc3)n2)cc1 [Compound 75, 4-[4-[(4-bromo-3-chloro-2-fluoro-anilino)methyl]-3-[4-(trifluoromethyl)phenyl]pyrazol-1-yl]benzoic acid]
biofilm inhibition and destruction [10]: > 95%

Compound: CN[C@H](CC(C)C)C(=O)N[C@H]1C(=O)N[C@@H](CC(N)=O)C(=O)N[C@H]2C(=O)N[C@H]3C(=O)N[C@H](C(=O)N[C@H](C(=O)O)c4cc(O)cc(O)c4-c4cc3ccc4O)[C@H](O)c3ccc(c(Cl)c3)Oc3cc2cc(c3O[C@@H]2O[C@H](CO)[C@@H](O)[C@H](O)[C@H]2O[C@H]2C[C@](C)(N)[C@H](O)[C@H](C)O2)Oc2ccc(cc2Cl)[C@H]1O [vancomycin, Vancomycin]
MIC ([24]; E. faecalis 1091563, VRE): >32 mg/L
MIC ([24]; E. faecalis 1091720, VRE): >32 mg/L
MIC ([24]; E. faecalis 1094112, VRE): >32 mg/L
MIC ([24]; E. faecalis 1100440, VRE): >32 mg/L
MIC ([24]; Enterococcus faecalis, VRE): > 32 mg/L
passage after which resistance increased ([1]; 14 passages): 7 passage
breakpoint MIC [25]: ≥ 2 mg/L
preformed biofilm destroyed [26]: around 70%
biofilm inhibition and destruction [10]: > 95%
time to decrease bacterial concentration below detectable limits [3]: 8 h
average CFU counts [13]: 1.16 × 10^7 CFU
MIC ([27]; ATCC29213|MRSA|MSSA, S. aureus ATCC 29213, MSSA): 1 mg/L (≈ 0.69 µM)
MIC ([27]; MRSA|MSSA, S. aureus 1088060, MSSA): 0.5 mg/L (≈ 0.345 µM)
MIC ([27]; MRSA|MSSA, S. aureus 1088064, MRSA): 0.5 mg/L (≈ 0.345 µM)
MIC ([27]; MRSA|MSSA, S. aureus 1088105, MSSA): 1 mg/L (≈ 0.69 µM)
MIC ([27]; MRSA|MSSA, S. aureus 1088610, MRSA): 0.5 mg/L (≈ 0.345 µM)
MIC ([27]; MRSA|MSSA, S. aureus 1088626, MSSA): 0.5 mg/L (≈ 0.345 µM)
MIC ([27]; MRSA|MSSA, S. aureus 1088888, MRSA): 1 mg/L (≈ 0.69 µM)
MIC ([27]; MRSA|MSSA, S. aureus 1089106, MRSA): 1 mg/L (≈ 0.69 µM)
time to decrease bacterial concentration below detectable limits [5]: 8 h
MIC ([28]; E. faecium 1088168, VRE): >32 mg/L
MIC ([28]; E. faecium 1088925, VRE): >32 mg/L
MIC ([28]; E. faecium 1089544, VRE): >32 mg/L
MIC ([28]; E. faecium 1091282, VRE): >32 mg/L
MIC ([28]; Enterococcus faecium, VRE): > 32 mg/L
passage at which MIC doubled [23, 29]: 7 passage
effect on viability of MRSA persisters (in words) ([6]; 64xMIC): did not affect the viability

Compound: 4-[4-[(3-fluoroanilino)methyl]-3-(p-tolyl)pyrazol-1-yl]benzoic acid [Compound 42]
MIC Sa23 [14]: 3.12 mg/L
MIC Efl2 [15]: 25 mg/L
MIC Sa92 [16]: 3.12 mg/L
MIC Sa99 [17]: 3.12 mg/L
MIC Ef21 [18]: 6.25 mg/L
MIC Se [19]: 6.25 mg/L
MIC Sal2 [20]: 3.12 mg/L
MIC Bs [21]: 1.56 mg/L
MIC Sa91 [22]: 3.12 mg/L
